According to PMC3742633 (Molecular cancer therapeutics, 2013):

Assays:
HCC-2998 = experiment: NCI 60 cell line screen, Sulforhodamine B Assay; type: cell-based; conditions: Homo sapiens, HCC 2998, 48 h
How it was run: (§1)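 Run through the NCI-60 screening service: human cancer cell lines exposed to test compound for 48 h. Growth read as cellular protein content by sulforhodamine B staining, and GI50 derived from this.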

SF-295 = experiment: NCI 60 cell line screen, Sulforhodamine B Assay; type: cell-based; conditions: Homo sapiens, SF-295, 48 h
How it was run: as §1

[1] = test system: CT26 colon adenocarcinoma cells; experiment: CT26 xenograft tumor growth; type: in vivo, Balb/C athymic mice; conditions: 25 mg/kg i.p. every 3 days × 4; similarly to irinotecan
SNB-15 = experiment: NCI 60 cell line screen, Sulforhodamine B Assay; type: cell-based; conditions: Homo sapiens, 48 h
How it was run: (§2)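 Run through the National Cancer Institute 60 cell line screening service on its panel of 59 human cancer lines in vitro. Cytostatic/toxic effect was read as cellular protein content (sulforhodamine B) over 48 h.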

[2] = molecular target: recombinant human PFKFB3 protein (Homo sapiens, UniProt Q16875); experiment: Recombinant PFKFB3 kinase assay; type: biochemical
recombinant human PFKFB3 protein, sequence (Q16875 whole entry): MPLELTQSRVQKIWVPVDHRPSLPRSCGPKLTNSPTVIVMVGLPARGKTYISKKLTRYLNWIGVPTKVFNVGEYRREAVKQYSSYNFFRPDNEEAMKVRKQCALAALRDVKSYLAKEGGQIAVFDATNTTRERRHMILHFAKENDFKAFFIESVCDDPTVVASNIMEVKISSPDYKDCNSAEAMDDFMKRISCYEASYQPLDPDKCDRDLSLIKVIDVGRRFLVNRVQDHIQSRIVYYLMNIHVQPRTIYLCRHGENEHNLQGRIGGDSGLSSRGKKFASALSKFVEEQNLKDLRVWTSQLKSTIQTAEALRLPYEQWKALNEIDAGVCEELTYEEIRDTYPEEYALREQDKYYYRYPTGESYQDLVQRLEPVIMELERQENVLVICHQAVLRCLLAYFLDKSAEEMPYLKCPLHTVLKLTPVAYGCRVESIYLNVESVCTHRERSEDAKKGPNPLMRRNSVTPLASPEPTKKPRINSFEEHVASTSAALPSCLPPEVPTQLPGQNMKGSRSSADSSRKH

M14 = experiment: NCI 60 cell line screen, Sulforhodamine B Assay; type: cell-based; conditions: Homo sapiens, M14, 48 h
How it was run: as §1

SK-MEL-5 = experiment: NCI 60 cell line screen, Sulforhodamine B Assay; type: cell-based; conditions: Homo sapiens, SK-MEL-5, 48 h
How it was run: as §2

TK-10 = experiment: NCI 60 cell line screen, Sulforhodamine B Assay; type: cell-based; conditions: Homo sapiens, TK-10, 48 h
How it was run: as §2

LOX IMVI = experiment: NCI 60 cell line screen, Sulforhodamine B Assay; type: cell-based; conditions: Homo sapiens, 48 h
How it was run: as §1

PFKFB4 = PFKFB4 (Homo sapiens, UniProt Q16877); experiment: Activity of purified PFKFB4; type: biochemical; conditions: up to 100 μM; data not shown
PFKFB4, sequence (Q16877 whole entry, species assumed): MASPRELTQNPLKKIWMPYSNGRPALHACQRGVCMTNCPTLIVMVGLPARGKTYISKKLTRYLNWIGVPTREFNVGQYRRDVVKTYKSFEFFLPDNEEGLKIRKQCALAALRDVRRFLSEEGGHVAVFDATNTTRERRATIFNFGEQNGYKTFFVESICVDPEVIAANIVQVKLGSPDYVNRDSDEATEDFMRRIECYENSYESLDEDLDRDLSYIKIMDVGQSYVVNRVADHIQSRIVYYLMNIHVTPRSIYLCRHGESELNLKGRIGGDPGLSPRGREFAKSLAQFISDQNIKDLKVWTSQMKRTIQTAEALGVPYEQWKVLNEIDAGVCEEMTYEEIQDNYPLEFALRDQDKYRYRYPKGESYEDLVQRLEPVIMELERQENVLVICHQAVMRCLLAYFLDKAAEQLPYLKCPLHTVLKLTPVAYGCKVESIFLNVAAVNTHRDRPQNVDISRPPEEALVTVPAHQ

MALME-3M = experiment: NCI 60 cell line screen, Sulforhodamine B Assay; type: cell-based; conditions: Homo sapiens, 48 h
How it was run: as §1

U-87 glioblastoma cells = experiment: U-87 MG xenograft tumor growth; type: in vivo, Balb/C athymic mice; conditions: 25 mg/kg i.p. every 3 days × 4; compared with temozolomide
How it was run: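 U-87 MG cells from exponential culture (DMEM, 10% FCS) were washed and resuspended in PBS, and 1×10^6 cells were injected s.c. into 20 g Balb/C athymic mice. At 150–200 mg, tumours were randomised to DMSO, test compound (25 mg/kg i.p. every 3 days ×4) or temozolomide (30 mg/kg p.o., 3 days on/3 off). Blinded daily caliper mass = width²×length/2. Two experiments, n=8/group, mean±SD, unpaired two-tailed t-test.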

NCI-H23 = experiment: NCI 60 cell line screen, Sulforhodamine B Assay; type: cell-based; conditions: Homo sapiens, NCI-H23, 48 h
How it was run: as §1

UO-31 = experiment: NCI 60 cell line screen, Sulforhodamine B Assay; type: cell-based; conditions: Homo sapiens, UO-31, 48 h
How it was run: as §2

Jurkat and H522 cells = experiment: F26BP measurement in cells; type: cell-based, human; conditions: three hours exposure
How it was run: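 Cells plated at 1×10^5/well, 24 h in RPMI or DMEM (5% CO2, 37°C), then exposed to test compound for 3 h. Cells triturated, washed twice in PBS, dissolved in […] NaOH. F26BP measured by coupled enzyme reaction and normalized to BCA protein. Triplicate or quadruplicate; unpaired two-tailed t-test.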

[3] = Tolerability of intraperitoneal PFK15; conditions: 25 mg/kg i.p. every three days
UACC-257 = experiment: NCI 60 cell line screen, Sulforhodamine B Assay; type: cell-based; conditions: Homo sapiens, UACC-257, 48 h
How it was run: as §2

ACHN = experiment: NCI 60 cell line screen, Sulforhodamine B Assay; type: cell-based; conditions: Homo sapiens, 48 h
How it was run: as §1

OVCAR-8 = experiment: NCI 60 cell line screen, Sulforhodamine B Assay; type: cell-based; conditions: Homo sapiens, OVCAR-8, 48 h
How it was run: as §1

UACC-62 = experiment: NCI 60 cell line screen, Sulforhodamine B Assay; type: cell-based; conditions: Homo sapiens, UACC-62, 48 h
How it was run: as §2

OVCAR-4 = experiment: NCI 60 cell line screen, Sulforhodamine B Assay; type: cell-based; conditions: Homo sapiens, OVCAR-4, 48 h
How it was run: as §1

[4] = test system: BxPC-3 pancreatic cancer cells; experiment: BxPC-3 xenograft tumor growth; type: in vivo, Balb/C athymic mice; conditions: 25 mg/kg i.p. every 3 days × 4; similarly to gemcitabine
[5] = test system: Jurkat T cell leukemia cells; experiment: Cell viability, trypan blue exclusion; type: cell-based; conditions: Homo sapiens, 48 h, read-out: IC50 cytotoxic effects (viability)
EKVX = experiment: NCI 60 cell line screen, Sulforhodamine B Assay; type: cell-based; conditions: Homo sapiens, 48 h
How it was run: as §1

SR = experiment: NCI 60 cell line screen, Sulforhodamine B Assay; type: cell-based; conditions: Homo sapiens, 48 h
How it was run: as §2

A498 = experiment: NCI 60 cell line screen, Sulforhodamine B Assay; type: cell-based; conditions: Homo sapiens, A498, 48 h
How it was run: as §1

[6] = Pharmacokinetic profile after IV administration; type: in vivo, female C57Bl/6 mice; conditions: plasma
How it was run: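 Test compound was given IV to female C57Bl/6 mice, with 8 time points and 3 animals per time point. Plasma was extracted with acetonitrile and analysed by LC-MS/MS on a polar reverse-phase column with a 0.5% formic acid acetonitrile/water mobile phase. Tmax, Cmax, volume of distribution, half-life, clearance, AUCs and MRT were calculated from the concentration–time data.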

phosphoglucoseisomerase = phosphoglucoseisomerase (Homo sapiens, UniProt P06744); experiment: Activity of purified phosphoglucoseisomerase; type: biochemical; conditions: up to 100 μM; data not shown
SNB-19 = experiment: NCI 60 cell line screen, Sulforhodamine B Assay; type: cell-based; conditions: Homo sapiens, SNB-19, 48 h
How it was run: as §2

DU-145 = experiment: NCI 60 cell line screen, Sulforhodamine B Assay; type: cell-based; conditions: Homo sapiens, DU-145, 48 h
How it was run: as §1

IGROV1 = experiment: NCI 60 cell line screen, Sulforhodamine B Assay; type: cell-based; conditions: Homo sapiens, IGROV-1, 48 h
How it was run: as §1

KM12 = experiment: NCI 60 cell line screen, Sulforhodamine B Assay; type: cell-based; conditions: Homo sapiens, KM12, 48 h
How it was run: as §1

[7] = test system: Jurkat T cell leukemia cells; experiment: Annexin V / propidium iodide flow cytometry; type: cell-based, human; conditions: five hours
[8] = female, C57Bl/6, mouse, iv, 5 mg/kg

O=C(C=Cc1ccc2ccccc2n1)c1ccncc1 [PFK15, 1-(4-pyridinyl)-3-(2-quinolinyl)-2-propen-1-one]
GI50 (HCC-2998): 1910 nM | GI50 (SF-295): 13500 nM | growth of colon adenocarcinomas (CT26) [1]: suppressed the growth | GI50 (SNB-15): 11200 nM | IC50 [2]: 207 nM | fold more activity against PFKFB3 than 3PO ([2]; relative to 3PO): approximately 100 fold | GI50 (M14): 3720 nM | GI50 (SK-MEL-5): 3470 nM | GI50 (TK-10): 4070 nM | GI50 (LOX IMVI): 1660 nM | inhibition of activity of purified PFKFB4 (PFKFB4): not inhibit | GI50 (MALME-3M): 3310 nM | activity against glioblastoma growth (U-87 MG) (U-87 glioblastoma cells): lower than that observed by temozolomide | GI50 (NCI-H23): 3160 nM | GI50 (UO-31): 1620 nM | effect on F26BP (Jurkat and H522 cells): reduced | body mass loss [3]: < 10% | end organ toxicity based on blood, urine and histological analyses [3]: no end organ toxicity | GI50 (UACC-257): 3980 nM | GI50 (ACHN): 2040 nM | GI50 (OVCAR-8): 1820 nM | GI50 (UACC-62): 2510 nM | GI50 (OVCAR-4): 2340 nM | growth of pancreatic adenocarcinomas (BxPC-3) [4]: suppressed the growth | IC50 [5]: 2420 nM | GI50 (EKVX): 12900 nM | GI50 (SR): 230 nM | GI50 (A498): 11800 nM | AUC0-inf ([6]; IV, C57Bl/6 mice): 1804 ng/h/mL | Cmax [6, 8]: 3050 ng/mL | clearance [6, 8]: 46.2 mL/min/kg | half-life [6, 8]: 5.1 h | inhibition of activity of purified phosphoglucoseisomerase (phosphoglucoseisomerase): not inhibit | GI50 (SNB-19): 4570 nM | GI50 (DU-145): 2240 nM | GI50 (IGROV1): 4370 nM | GI50 (KM12): 1950 nM | cells undergoing early apoptosis (Annexin V+/PI−) ([7]; 3 μM): increased | cells undergoing late apoptosis (Annexin V+/PI+) ([7]; 3 and 20 μM): dose-dependent increase
